Experiments:
[1] = test system: CYP2C19; type: in vivo, human; details: probe with upadacitinib 30 mg once daily relative to probe alone, all subjects
[2] = Plasma pharmacokinetics of the CYP probe substrates and metabolites; type: in vivo, human; details: for t1/2 / half-life: harmonic mean ± pseudo-SD; for AUC(0-inf): AUCinf; for AUC(0-t): AUCt
[3] = target: T1, CYP1A2 (Homo sapiens, UniProt P05177); type: in vivo; details: probe with upadacitinib 30 mg once daily relative to probe alone, all subjects
T1 sequence (P05177 1-516): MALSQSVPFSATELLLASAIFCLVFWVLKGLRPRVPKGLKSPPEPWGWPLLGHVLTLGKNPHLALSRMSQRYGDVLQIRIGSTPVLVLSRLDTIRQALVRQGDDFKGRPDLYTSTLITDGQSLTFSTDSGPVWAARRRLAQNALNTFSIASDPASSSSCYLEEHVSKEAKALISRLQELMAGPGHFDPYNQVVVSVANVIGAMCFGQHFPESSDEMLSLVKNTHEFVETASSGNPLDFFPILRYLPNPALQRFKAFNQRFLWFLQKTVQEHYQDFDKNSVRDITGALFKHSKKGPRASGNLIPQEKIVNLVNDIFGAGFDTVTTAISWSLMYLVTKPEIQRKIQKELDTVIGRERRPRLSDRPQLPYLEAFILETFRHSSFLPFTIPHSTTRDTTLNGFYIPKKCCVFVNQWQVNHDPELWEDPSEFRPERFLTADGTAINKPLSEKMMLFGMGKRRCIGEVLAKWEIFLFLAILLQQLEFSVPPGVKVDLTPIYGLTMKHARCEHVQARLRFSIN
Outline: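 Twenty subjects received single oral doses on two occasions: a caffeine 200 mg tablet with the other cocktail probes, after a 10-hour minimum fast and 4 hours before lunch. This was given first alone, then after a 5-day washout on day 12 of test compound 30 mg once daily (days 1‐15). Heparinised plasma was sampled predose through 24 h and at 36 h, with validated assay.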

[4] = test system: CYP2D6; type: in vivo, human; details: probe with upadacitinib 30 mg once daily relative to probe alone, all subjects
[5] = test system: CYP3A; type: in vivo, human
[6] = test system: CYP3A; details: cited from earlier work
[7] = Safety assessments in the cocktail study; type: in vivo, human
[8] = cited from earlier work
[9] = Period 1, CYP probes alone, median (range)
[10] = Period 1, CYP probes alone, n = 20, mean ± SD
[11] = Period 2, CYP probes + upadacitinib 30 mg once daily
[12] = Period 2, CYP probes + upadacitinib 30 mg once daily, median (range)
[13] = Period 2, CYP probes + upadacitinib 30 mg once daily, n = 20, mean ± SD
[14] = human, plasma, oral, t1/2, Period 2, CYP probes + upadacitinib 30 mg once daily
[15] = human, plasma, oral, Period 1, CYP probes alone, n = 20, mean ± SD
[16] = human, plasma, oral, Period 2, CYP probes + upadacitinib 30 mg once daily, n = 20, mean ± SD
[17] = multiple doses of upadacitinib 30 mg once daily
[18] = probe with upadacitinib 30 mg once daily relative to probe alone, all subjects

Compound | t1/2 ([2]; Period 1, CYP probes alone) [h] | Tmax [2, 9] | t1/2 [2, 11] [h] | Tmax [2, 12] | CL/F [2, 10] [L/h] | CL/F [2, 13] [L/h] | Tmax ([2]; human, plasma, oral) [h] | Cmax ([2]; human, plasma, po) [ng/mL] | AUC(0-inf) [2, 16] [ng·h/mL] | AUC(0-t) [2, 15] [ng·h/mL] | AUC(0-t) [2, 16] [ng·h/mL] | also measured
COc1ccc2nc([S+]([O-])Cc3ncc(CO)c(OC)c3C)[nH]c2c1 (centres unmarked) [5‐Hydroxy omeprazole, 5‐hydroxy‐omeprazole] | 1.36 ± 0.293 | 3.0 (2.0‐6.0) h | 1.37 ± 0.319 | 3.0 (2.0‐6.0) h |  |  |  |  |  |  |  | AUCinf Central Value Ratio (90%CI) [1]: 0.92 (0.86‐0.99); AUCt Central Value Ratio (90%CI) [1]: 0.92 (0.85‐0.99); AUCinf [2, 10]: 1290 ± 364 ng·h/mL; AUCt [2, 10]: 1270 ± 359 ng·h/mL; Cmax ([2]; Period 1, CYP probes alone, single oral dose, plasma, healthy subjects n = 20, mean ± SD): 435 ± 155 ng/mL; AUCinf [2, 13]: 1180 ± 302 ng·h/mL; AUCt [2, 13]: 1160 ± 292 ng·h/mL; Cmax ([2]; Period 2, CYP probes + upadacitinib 30 mg once daily, plasma, n = 20, mean ± SD): 389 ± 116 ng/mL
Cn1c(=O)c2c(ncn2C)n(C)c1=O [Caffeine, caffeine] |  |  |  | 2.0 (1.0‐4.0) h | 6.53 ± 2.99 | 5.31 ± 2.26 | 2 | 4190 ± 826 |  |  |  | half-life ([2]; human, plasma, oral, t1/2, Period 1, CYP probes alone): 4.52 ± 1.5 h; half-life [2, 14]: 5.28 ± 1.5 h; AUCinf Central Value Ratio (90%CI) [3]: 1.22 (1.15‐1.29); AUCt Central Value Ratio (90%CI) [3]: 1.21 (1.15‐1.28); Cmax Central Value Ratio (90%CI) [3]: 1.13 (1.05‐1.22)
COc1ccc2c(c1)[C@]13CCCC[C@@H]1[C@H](C2)N(C)CC3 [Dextromethorphan, dextromethorphan] | 6.82 ± 4.68 |  | 7.26 ± 5.08 | 3.5 (2.0‐6.0) h | 4120 ± 5580 | 3390 ± 4560 | 3.5 | 7.77 ± 10.1 | 328 ± 552 | 250 ± 397 | 225 ± 347 | AUCinf Central Value Ratio (90%CI) [4]: 1.07 (0.95‐1.22); AUCt Central Value Ratio (90%CI) [4]: 1.10 (0.97‐1.25); Cmax Central Value Ratio (90%CI) [4]: 1.09 (0.98‐1.21); AUC(0-inf) [2, 15]: 403 ± 706 ng·h/mL
Cc1ncc2n1-c1ccc(Cl)cc1C(c1ccccc1F)=NC2 [Midazolam, midazolam] | 4.65 ± 2.51 | 0.5 (0.5‐1.0) h | 4.08 ± 2.33 |  | 68.1 ± 29.2 | 90.2 ± 32.7 |  | 32.6 ± 14.1 | 64.6 ± 30.9 | 87.5 ± 44.5 | 63.2 ± 29.6 | decrease in AUCinf [5, 17]: 26%; decrease in Cmax [5, 17]: 26%; AUCinf Central Value Ratio (90%CI) [5, 18]: 0.74 (0.68‐0.80); AUCt Central Value Ratio (90%CI) [5, 18]: 0.74 (0.68‐0.80); Cmax Central Value Ratio (90%CI) [5, 18]: 0.74 (0.68‐0.80); decrease in exposure ([5]; upadacitinib 30 mg once daily): 26%
COc1ccc2[nH]c([S+]([O-])Cc3ncc(C)c(OC)c3C)nc2c1 (centres unmarked) [Omeprazole, omeprazole] |  |  |  | 3.0 (2.0‐6.0) h | 26.5 ± 20.5 | 34.9 ± 24.7 | 3 |  | 2080 ± 1860 | 2520 ± 2750 | 2000 ± 1820 | AUCinf Central Value Ratio (90%CI) [1]: 0.82 (0.72‐0.94); AUCt Central Value Ratio (90%CI) [1]: 0.87 (0.77‐0.99); Cmax Central Value Ratio (90%CI) [1]: 0.87 (0.72‐1.05); AUC(0-inf) [2, 15]: 2890 ± 2870 ng·h/mL; half-life [2, 14]: 1.14 ± 0.386 h
CC(=O)C[C@@H](c1ccccc1)c1c(O)c2ccccc2oc1=O [S‐warfarin] |  | 2.0 (0.5‐4.0) h |  | 2.0 (0.5‐3.0) h |  |  |  |  |  |  |  | concentrations at the start of period 2 ([2]; carryover after 5-day washout): < 5 % of S‐warfarin Cmax
CC[C@@H]1CN(C(=O)NCC(F)(F)F)C[C@@H]1c1cnc2cnc3[nH]ccc3n12 [Upadacitinib] |  |  |  |  |  |  |  |  |  |  |  | sensitivity as CYP3A substrate ([6]; concluded from ketoconazole and rifampin interaction): not a sensitive substrate for CYP3A; increase in upadacitinib AUC ([6]; with ketoconazole, a strong CYP3A inhibitor): 75%; tolerability ([7]; CYP probe substrates alone or after multiple doses of upadacitinib 30 mg once daily, healthy subjects): well tolerated; adverse event assessed as possibly related to upadacitinib ([7]; one subject): mild oropharyngeal pain; administered dose recovered as unchanged upadacitinib in feces and urine [8]: more than 60%; metabolizing enzymes [8]: metabolized by cytochrome P450 (CYP) 3A and, to a lesser extent, by CYP2D6; accumulation in plasma ([8]; multiple once-daily dosing of the extended-release formulation): no accumulation; effect of upadacitinib on CYP3A activity / probe exposure in vivo (in words) ([5]; upadacitinib 30 mg once daily, midazolam probe): limited effect
